# Test results from ChEMBL document CHEMBL1131165, “Inhibitors of acyl-CoA:cholesterol O-acyltransferase. 3. Discovery of a novel series of N-alkyl-N-[(fluorophenoxy)benzyl]-N'-arylureas with weak toxicological effects on adrenal glands” (J Med Chem, 1998).
# Active and inactive are the calls of the source. No cut-off for these calls is given here.
# Legend:
# Rattus norvegicus [1] = experiment: In vivo hypocholesterolemic activity in cholesterol-fed rats by oral administration by gavage in PEG400 as a vehicle; assay type: functional
# How it was run: (§1)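 Cholesterol-fed rats were dosed orally by gavage with PEG400 as vehicle. Plasma total cholesterol was compared with control and reported as ED50 (the dose reducing it by 50%) or as percent reduction at the dose given. Significance was tested by unpaired two-tailed Student's t-test.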
# [2] = In vitro inhibitory activity against acetylated LDL-induced accumulation of cholesteryl esters in mouse peritoneal macrophages; assay type: functional
# How it was run: (§2)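 Mouse peritoneal macrophages were exposed to acetylated LDL, which induces accumulation of cholesteryl esters. Read-out is the IC50 (nM) for inhibiting that accumulation. Values given in parentheses are percent inhibition at the concentration indicated.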
# O-acyltransferase [3] = biological target: T1, O-acyltransferase (Oryctolagus cuniculus, UniProt G1SFD9); experiment: In vitro inhibition of acyl coenzyme A:cholesterol acyltransferase (ACAT) from rabbit intestinal microsomes
# How it was run: (§3)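 Enzyme source is microsomes from rabbit intestine. Read-out is the concentration giving 50% inhibition of ACAT activity (IC50, nM). Some IC50 values were estimated relative to the IC50 of a reference inhibitor tested on the same enzyme batch.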
# Rattus norvegicus [4] = experiment: In vivo hypocholesterolemic activity in cholesterol-fed rats by oral administration in a cholesterol enriched diet; assay type: functional
# How it was run: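 Rats were fed a cholesterol-enriched diet, and compound was given orally as an admixture in that diet. Read-out is plasma total cholesterol against control, expressed as ED50 (the dose reducing it by 50%) or as percent reduction at the stated dose. Significance was tested by unpaired, two-tailed Student's t-test.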
# [5] = Adrenal toxicity in rabbits at 5 mg/kg i.v., expressed as drug-induced necrosis; + indicates necrosis observed; assay type: organism-based, Oryctolagus cuniculus; parameters: dose 5 mg/kg, route intravenous; conditions: rabbit, in vivo, iv
# How it was run: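 Rabbits (n = 2) given a single 5 mg/kg iv dose as a solution in PEG400. Adrenal glands were examined for drug-induced necrosis of zona fasciculata cortical cells at 24 h after dosing. Each result is scored against controls as observed (+) or not observed (-).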
# Rattus norvegicus [6] = experiment: Percent reduction in cholesterol levels in rats at <0.1 mg/kg; assay type: functional
# How it was run: (§4)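 In cholesterol-fed rats, compound was given orally either as a dietary admixture or by gavage in PEG400. Read-out is the percent reduction of plasma total cholesterol versus control at the dose indicated. Significance was assessed by unpaired, two-tailed Student's t-test.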
# Rattus norvegicus [7] = experiment: Percent reduction in cholesterol levels in rats at >1 mg/kg; assay type: functional; how it was run: as §4
# Rattus norvegicus [8] = experiment: Percent reduction in cholesterol levels in rats at <0.1 mg/kg; inactive; assay type: functional, organism-based; conditions: in the assay text read “>0.1 mg/kg” for “<0.1 mg/kg”; how it was run: as §4
# Rattus norvegicus [9] = experiment: Percent reduction in cholesterol levels in rats at <0.01 mg/kg; assay type: functional; how it was run: as §4
# [10] = In vitro inhibitory activity against acetylated LDL-induced accumulation of cholesteryl esters in mouse peritoneal macrophages at <10 nM concentration; assay type: functional; how it was run: as §2
# Rattus norvegicus [11] = experiment: Percent reduction in cholesterol levels in rats at >0.1 mg/kg; assay type: functional; how it was run: as §4
# O-acyltransferase [12] = biological target: T1, O-acyltransferase; experiment: In vitro inhibitory activity against Acyl coenzyme A:cholesterol acyltransferase from rabbit intestinal microsomes; assay type: functional; how it was run: as §3
# Rattus norvegicus [13] = experiment: Percent reduction in cholesterol levels in rats at <1 mg/kg; assay type: functional; how it was run: as §4
# Rattus norvegicus [14] = experiment: Percent reduction in cholesterol levels in rats at >0.1 mg/kg; inactive; assay type: functional, organism-based; how it was run: as §4
# Rattus norvegicus [15] = experiment: Percent reduction in cholesterol levels in rats at 0.01 mg/kg; assay type: functional; how it was run: as §4
# Rattus norvegicus [16] = experiment: Percent reduction in cholesterol levels in rats at 0.032 mg/kg; assay type: functional; how it was run: as §4
# Rattus norvegicus [17] = experiment: In vivo hypocholesterolemic activity in cholesterol-fed rats by oral administration of compound by gavage in PEG400 as a vehicle; inactive at >1; assay type: functional, organism-based; how it was run: as §1
# T1 sequence (G1SFD9 1-524): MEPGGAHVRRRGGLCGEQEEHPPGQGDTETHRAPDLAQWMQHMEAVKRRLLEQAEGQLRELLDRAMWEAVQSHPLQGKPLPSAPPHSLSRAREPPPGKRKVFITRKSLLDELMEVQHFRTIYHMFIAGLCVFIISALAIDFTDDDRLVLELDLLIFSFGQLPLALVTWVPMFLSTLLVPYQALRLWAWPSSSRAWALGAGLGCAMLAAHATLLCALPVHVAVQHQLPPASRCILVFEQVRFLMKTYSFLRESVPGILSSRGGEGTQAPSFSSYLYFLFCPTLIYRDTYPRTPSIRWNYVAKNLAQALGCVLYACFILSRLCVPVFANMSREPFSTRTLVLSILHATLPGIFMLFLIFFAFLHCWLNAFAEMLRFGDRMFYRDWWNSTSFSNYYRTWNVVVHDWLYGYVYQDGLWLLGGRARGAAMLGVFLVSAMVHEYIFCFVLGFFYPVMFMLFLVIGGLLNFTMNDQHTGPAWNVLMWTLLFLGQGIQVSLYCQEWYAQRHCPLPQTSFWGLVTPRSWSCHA
SMILES,ED50 (Rattus norvegicus [1]) [mg/kg],IC50 [2] [nM],IC50 (O-acyltransferase [3]) [nM],ED50 (Rattus norvegicus [4]) [mg/kg],also measured
Cc1cc(C)c(NC(=O)N(Cc2ccc(Oc3ccc(F)cc3)cc2)C2CCCCCC2)c(C)c1,5.3,80,25,0.045,
CSc1cc(C)nc(SC)c1NC(=O)N(Cc1ccc(Oc2ccc(F)cc2)cc1)C1CCCCCC1,0.11,48,,0.034,Toxicity [5]: necrosis observed
CSc1cc(C)nc(SC)c1NC(=O)N(Cc1ccccc1)Cc1ccc(Oc2ccc(Br)cc2)cc1,< 0.1,14,10,0.011,Reduction (Rattus norvegicus [6]): 54%
CSc1cc(C)nc(SC)c1NC(=O)N(Cc1cccc(Oc2ccc(F)cc2)c1)C1CCCCCC1,,2.9,73,< 0.1,
CSc1nc(C)cc(Cl)c1NC(=O)N(Cc1ccc(Oc2ccc(F)cc2)cc1)C1CCCCCC1,> 1,350,12,< 0.1,Reduction (Rattus norvegicus [6]): 77%; Reduction (Rattus norvegicus [7]): 48%
CSc1nc(C)nc(SC)c1NC(=O)N(Cc1ccc(Oc2ccc(F)cc2)cc1)C1CCCCCC1,0.45,20,56,0.069,Toxicity [5]: necrosis observed
Cc1cc(C)c(NC(=O)N(Cc2ccc(Oc3ccc(F)cc3)cc2)C2CCCCCC2)c(C)n1,0.77,240,62,0.044,
CSc1cc(C)nc(S(C)(=O)=O)c1NC(=O)N(Cc1ccc(Oc2ccc(F)cc2)cc1)C1CCCCCC1,,15,78,> 0.1,Reduction (Rattus norvegicus [8]): inactive
CSc1cc(C)nc(SC)c1NC(=O)N(Cc1ccccc1)Cc1cccc(-c2cc[nH]n2)c1,,350,,,
CSc1cc(C)nc(SC)c1NC(=O)N(Cc1ccccc1)Cc1ccc(Oc2ccc(F)cc2)cc1,,< 10,9.1,< 0.01,Reduction (Rattus norvegicus [9]): 58%; Inhibition [10]: 77%
Cc1cc(S(C)(=O)=O)c(NC(=O)N(Cc2ccc(Oc3ccc(F)cc3)cc2)C2CCCCCC2)c(Cl)n1,> 1,350,30,> 0.1,Reduction (Rattus norvegicus [11]): 46%; Reduction (Rattus norvegicus [7]): 34%
CSc1cc(C)nc(Cl)c1NC(=O)N(Cc1ccc(Oc2ccc(F)cc2)cc1)C1CCCCCC1,0.17,47,46,0.022,Toxicity [5]: necrosis observed
CSc1cc(C)nc(SC)c1NC(=O)N(Cc1ccc(Oc2ccc(F)cc2)cc1)[C@H](C)c1ccccc1,4.6,110,19,0.095,
O=C(Nc1c(F)cc(F)cc1F)N(Cc1ccccc1)Cc1cccc(-c2cc[nH]n2)c1,,7400,,,
CSc1cc(C)nc(SC)c1NC(=O)N(Cc1ccc(Oc2ccc(Br)cc2)cc1)C1CCCCCC1,,< 10,28,0.02,Inhibition [10]: 75%
CCOCCN(Cc1ccc(Oc2ccc(F)cc2)cc1)C(=O)Nc1c(SC)cc(C)nc1SC,,,24,> 0.1,Reduction (Rattus norvegicus [11]): 26%

SMILES,ED50 (Rattus norvegicus [1]) [mg/kg],IC50 [2] [nM],IC50 (O-acyltransferase [3]) [nM],ED50 (Rattus norvegicus [4]) [mg/kg],also measured
CSc1cc(C)nc(SC)c1NC(=O)N(Cc1ccc(Oc2ccc(F)cc2)cc1)Cc1c(C)cccc1C,,21,,,IC50 (O-acyltransferase [12]): 26 nM
Cc1cc(Cl)c(NC(=O)N(Cc2ccc(Oc3ccc(F)cc3)cc2)C2CCCCCC2)c(Cl)n1,,,14,> 0.1,Reduction (Rattus norvegicus [11]): 38%
CSc1cc(C)nc(C)c1NC(=O)N(Cc1ccc(Oc2ccc(F)cc2)cc1)C1CCCCCC1,< 1,35,90,,Reduction (Rattus norvegicus [13]): 72%
CSc1cc(C)nc(SC)c1NC(=O)N(Cc1ccc(Oc2ccc(F)cc2)cc1)[C@@H](C)c1ccccc1,,260,19,> 0.1,Reduction (Rattus norvegicus [14]): inactive
CSc1cc(C)nc(SC)c1NC(=O)N(Cc1ccc(Oc2ccc(F)cc2)cc1)C1CCCCC1,,< 10,23,< 0.01,Reduction (Rattus norvegicus [15]): 63%; Inhibition [10]: 61%
COc1cc(C)nc(OC)c1NC(=O)N(Cc1ccc(Oc2ccc(F)cc2)cc1)C1CCCCCC1,4.5,350,33,0.032,
Cc1cc(S(C)(=O)=O)c(NC(=O)N(Cc2ccc(Oc3ccc(F)cc3)cc2)C2CCCCCC2)c(S(C)(=O)=O)n1,0.63,215,45,0.068,
CSc1cc(C)nc(SC)c1NC(=O)N(Cc1ccc(Oc2ccc(F)cc2)cc1)C1CCOCC1,,,46,< 0.1,Reduction (Rattus norvegicus [6]): 58%
Cc1ccc(NC(=O)N(Cc2ccc(Oc3ccc(F)cc3)cc2)C2CCCCCC2)c(Cl)n1,,,19,> 0.1,
COc1nc(C)cc(SC)c1NC(=O)N(Cc1ccc(Oc2ccc(F)cc2)cc1)C1CCCCCC1,1.4,13,29,< 0.032,Reduction (Rattus norvegicus [16]): 62%
CSc1cc(C)nc(SC)c1NC(=O)N(CCc1ccccc1)Cc1ccc(Oc2ccc(F)cc2)cc1,2.7,6.1,16,0.016,
COc1ccc(CN(Cc2ccc(Oc3ccc(F)cc3)cc2)C(=O)Nc2c(SC)cc(C)nc2SC)cc1,,,29,> 0.1,Reduction (Rattus norvegicus [11]): 24%
CSc1cc(C)nc(SC)c1NC(=O)N(CCCc1ccccc1)Cc1ccc(Oc2ccc(F)cc2)cc1,,40,28,0.025,
CSc1cc(C)nc(SC)c1NC(=O)N(Cc1ccc(Oc2ccc(F)cc2)cc1)C(C)(C)c1ccccc1,,52,24,,ED50 (Rattus norvegicus [17]): inactive
COc1nc(C)ccc1NC(=O)N(Cc1ccc(Oc2ccc(F)cc2)cc1)C1CCCCCC1,,,39,> 0.1,Reduction (Rattus norvegicus [14]): inactive
